Data as given in ChEMBL document CHEMBL4177680, “Discovery of a Potent, Selective T-type Calcium Channel Blocker as a Drug Candidate for the Treatment of Generalized Epilepsies” (J Med Chem, 2017).

Key:
[1] = system: Salmonella typhimurium; assay: Mutagenicity in Salmonella typhimurium TA98 assessed as increase in number of revertants in presence of rat liver S9 fraction by Ames test relative to control; type: toxicity, organism-based; details: salmonella enterica subsp. enterica serovar typhimurium
[2] = system: Salmonella typhimurium; assay: Mutagenicity in Salmonella typhimurium TA100 assessed as increase in number of revertants in presence of rat liver S9 fraction by Ames test relative to control; type: toxicity, organism-based; details: salmonella enterica subsp. enterica serovar typhimurium
[3] = Free drug level in Wistar rat brain at 10 mg/kg administered via oral gavage measured after 1 hr by rapid equilibrium dialysis method; type: ADME, organism-based; details: in vivo
[4] = Drug level in Wistar rat cerebrospinal fluid at 10 mg/kg administered via oral gavage measured after 1 hr by LC-MS/MS method; type: ADME, organism-based; details: read-out: Drug uptake
How it was run: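 Wistar rats given 10 mg/kg po and killed at 1 h. Brain, plasma and CSF concentrations measured; free brain and plasma levels reported from unbound fractions. Mean ± SD, n = 3.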

[5] = Fraction unbound in Wistar rat plasma at 10 mg/kg administered via oral gavage measured after 1 hr by rapid equilibrium dialysis method; type: ADME, organism-based; details: in vivo
[6] = Covalent protein binding in human liver microsomes at 10 uM after 1 hr in presence of NADPH regenerating system by liquid scintillation counting method; type: ADME, microsome
[7] = Total drug level in Wistar rat brain at 10 mg/kg administered via oral gavage measured after 1 hr by LC-MS/MS method; type: ADME, organism-based; details: read-out: Drug uptake
[8] = Chemical stability of the compound in amorphous form at room temperature; type: physicochemical
[9] = Half life in human plasma at 10 uM by LC-MS/MS method; type: ADME, cell-free
[10] = Half life in rat plasma at 10 uM by LC-MS/MS method; type: ADME, cell-free
[11] = Drug metabolism in human plasma assessed as 3-amino-1-(3,4-difluorobenzyl)pyrazole formation at 10 uM by LC-MS/MS method; type: ADME, cell-free
[12] = Drug metabolism in rat plasma assessed as 3-amino-1-(3,4-difluorobenzyl)pyrazole formation at 10 uM by LC-MS/MS method; type: ADME, cell-free
[13] = system: MDR1; assay: Apparent permeability across apical to basolateral side in MDCK cells expressing MDR1 at 1 uM measured every 30 mins for 2 hrs; type: ADME, cell-based, Canis lupus familiaris; details: dog
[14] = system: MDR1; assay: Apparent permeability across basolateral to apical side in MDCK cells expressing MDR1 at 1 uM measured every 30 mins for 2 hrs; type: ADME, cell-based, Canis lupus familiaris; details: dog
[15] = Drug level in rat plasma treated with N-(1-(3,4-Difluorobenzyl)-1H-pyrazol-3-yl)-2-(1H-indol-5-yl)acetamide at 10 uM by LC-MS/MS method; type: ADME, cell-free
[16] = Drug level in human plasma treated with N-(1-(3,4-Difluorobenzyl)-1H-pyrazol-3-yl)-2-(1H-indol-5-yl)acetamide at 10 uM by LC-MS/MS method; type: ADME, cell-free
[17] = Drug metabolism in human plasma at 10 uM after 6 hrs by LC-MS/MS method; type: ADME, cell-free; details: read-out: Drug metabolism
[18] = Intrinsic clearance in human liver microsomes assessed per mg of protein at 1 uM after 15 mins in presence of NADPH regenerating system by LC-MS/MS method; type: ADME, microsome; details: read-out: CLH
[19] = Intrinsic clearance in Wistar rat liver microsomes assessed per mg of protein at 1 uM after 15 mins in presence of NADPH regenerating system by LC-MS/MS method; type: ADME, microsome; details: read-out: CLH
[20] = Clearance in Wistar rat at 1 mg/kg, iv administered via 5 mins infusion by LC-MS/MS method; type: ADME, organism-based; details: in vivo
[21] = Half life in Wistar rat at 1 mg/kg, iv administered via 5 mins infusion by LC-MS/MS method; type: ADME, organism-based; details: in vivo
[22] = Cmax in Wistar rat plasma at 10 mg/kg administered via oral gavage by LC-MS/MS method; type: ADME, organism-based; design: dose 10 mg/kg, route oral
[23] = Oral bioavailability in Wistar rat at 10 mg/kg administered via gavage by LC-MS/MS method; type: ADME, organism-based; details: in vivo
[24] = Fraction unbound in audiogenic seizure-sensitive juvenile DBA/2J mouse brain at 100 mg/kg administered via oral gavage measured at 3 hrs; type: ADME, organism-based; details: in vivo
[25] = system: Rattus norvegicus; assay: Unbound Cmax in normotensive Wistar rat at 30 mg/kg, po; type: ADME, organism-based; details: in vivo
[26] = system: Rattus norvegicus; assay: Unbound Cmax in spontaneously hypertensive Wistar-Kyoto rat at 30 mg/kg, po; type: ADME, organism-based; details: in vivo
[27] = system: Cavia porcellus; assay: Unbound Cmax in Dunkin-Hartley guinea pig at 30 mg/kg, po; type: ADME, organism-based; details: in vivo
[28] = system: Canis familiaris; assay: Unbound Cmax in Beagle dog at 10 mg/kg, po; type: ADME, organism-based, Canis lupus familiaris; details: in vivo
[29] = system: Cynomolgus monkey; assay: Unbound Cmax in cynomolgus monkey at 1000 mg/kg, po; type: ADME, organism-based, Macaca fascicularis; details: in vivo
[30] = Intrinsic clearance in monkey liver microsomes assessed per mg of protein at 1 uM after 15 mins in presence of NADPH regenerating system by LC-MS/MS method; type: ADME, Macaca mulatta, microsome; details: rhesus monkey, read-out: CLH
[31] = Clearance in NMRI mouse at 1 mg/kg, iv as slow bolus dose by LC-MS/MS method; type: ADME, organism-based; details: in vivo
[32] = Clearance in Beagle dog at 1 mg/kg, iv administered via 15 mins infusion by LC-MS/MS method; type: ADME, organism-based, Canis lupus familiaris; details: in vivo
[33] = Clearance in cynomolgus monkey at 1 mg/kg, iv administered via 15 mins infusion by LC-MS/MS method; type: ADME, organism-based, Macaca fascicularis; details: in vivo

SMILES: Nc1ccn(Cc2ccc(F)cc2)n1
- fold change (FC) [1]: 4.1
- fold change (FC) [2]: 10.2

SMILES: Nc1ccn(Cc2ccccc2)n1
- fold change (FC) [1]: 15.3
- fold change (FC) [2]: 30.3

SMILES: Cn1ncc2cc(CC(=O)Nc3ccn(Cc4ccc(F)c(F)c4)n3)ccc21
- Drug uptake(free) [3]: 51 nM
- concentration at 1 h [4]: 92 nM
- Cp(f) [5]: 72 nM

SMILES: [3H]c1cc(NC(=O)Cc2ccc(C3(C(F)(F)F)CC3)cc2)nn1Cc1ccc(C#N)cn1
- PB [6]: 72 pmol/mg/h

SMILES: CC(C)(C)c1ccc(CC(=O)Nc2ncn(Cc3ccc(F)c(F)c3)n2)cc1
- Drug uptake(free) [3]: 2.4 nM

SMILES: O=C(Cc1ccc2[nH]ccc2c1)Nc1ccn(Cc2ccc(F)c(F)c2)n1
- concentration at 1 h [7]: 4.68 µM
- Drug uptake(free) [3]: 52 nM
- concentration at 1 h [4]: 164 nM
- Stability [8]: Unstable
- half-life at 10 µM [9]: 120 min
- half-life at 10 µM [10]: 300 min
- Drug metabolism [11]: Metabolite_Detected
- Drug metabolism [12]: Metabolite_Detected

SMILES: CCc1cc(CC(=O)Nc2ccn(Cc3ccc(C#N)cn3)n2)ccc1OCC(F)(F)F
- Drug uptake(free) [3]: 4.8 nM

SMILES: N#Cc1cc(Cn2ccc(N)n2)ccc1F
- fold change (FC) [1]: 1.5
- fold change (FC) [2]: 1.5

SMILES: Cn1c(=O)oc2cc(CC(=O)Nc3ccn(Cc4ccc(F)c(F)c4)n3)ccc21
- Papp A→B at 2 h, 1 µM [13]: 11 ×10⁻⁶ cm/s
- Papp B→A at 2 h, 1 µM [14]: 59 ×10⁻⁶ cm/s

SMILES: O=C(Cc1ccc(C2(F)COC2)cc1)Nc1ccn(Cc2ccc(F)c(F)c2)n1
- concentration at 1 h [7]: 2.99 µM
- Drug uptake(free) [3]: 63 nM
- concentration at 1 h [4]: 135 nM

SMILES: Cn1ncc2cc(CC(=O)Nc3cnn(Cc4ccc(F)c(F)c4)n3)ccc21
- Drug uptake(free) [3]: 63 nM

SMILES: Nc1nc(Cc2ccc(F)c(F)c2)cs1
- fold change (FC) [1]: 2.7
- fold change (FC) [2]: 1.1

SMILES: N#Cc1cn(Cc2ccc(F)c(F)c2)nc1N
- fold change (FC) [1]: 1.1
- fold change (FC) [2]: 1.1

SMILES: N#Cc1ccc(Cn2ccc(N)n2)cc1F
- fold change (FC) [1]: 1.2
- fold change (FC) [2]: 2.2

SMILES: O=C(Cc1ccc2cc[nH]c2c1)Nc1ccn(Cc2ccc(F)c(F)c2)n1
- concentration at 1 h [7]: 4.11 µM
- concentration at 1 h [4]: 50 nM
- Stability [8]: Unstable

SMILES: Nc1ccn(Cc2ccc(F)c(F)c2)n1
- Drug metabolism [15]: Metabolite_Detected
- Drug metabolism [16]: Metabolite_Detected
- fold change (FC) [1]: 2.7
- fold change (FC) [2]: 1.2

SMILES: N#Cc1nc(Cn2ccc(N)n2)ccc1F
- fold change (FC) [1]: 1.2
- fold change (FC) [2]: 1.4

SMILES: N#Cc1ccc(Cn2ccc(N)n2)cc1
- fold change (FC) [1]: 1.5
- fold change (FC) [2]: 1.1

SMILES: Nc1ncn(Cc2ccc(F)c(F)c2)n1
- fold change (FC) [1]: 1.1
- fold change (FC) [2]: 1.1

SMILES: N#Cc1ccc(Cn2ccc(N)n2)nc1
- fold change (FC) [1]: 1
- fold change (FC) [2]: 1.3

SMILES: COc1ccc(C2(C(=O)Nc3ccn(Cc4ccccc4)n3)CC2)cc1
- metabolised at 6 h, 10 µM [17]: < 1%

SMILES: Nc1cnn(Cc2ccc(F)c(F)c2)n1
- fold change (FC) [1]: 1.3
- fold change (FC) [2]: 3.3

SMILES: Cc1ccc(Cn2ccc(N)n2)cc1
- fold change (FC) [1]: 15.1
- fold change (FC) [2]: 19.8

SMILES: COc1ccc(Cn2ccc(N)n2)cc1
- fold change (FC) [1]: 8
- fold change (FC) [2]: 20.8

SMILES: CC(C)(C)c1ccc(CC(=O)Nc2ccn(Cc3ccc(C#N)cn3)n2)cc1
- microsomal CLint at […], 1 µM [18]: 6 µL/min/mg
- Drug uptake(free) [3]: 6.1 nM

SMILES: CC(C)c1ccc(CC(=O)Nc2ccn(Cc3ccccc3)n2)cc1
- metabolised at 6 h, 10 µM [17]: 4%

SMILES: CC(C(=O)Nc1ccn(Cc2ccc(F)cc2)n1)c1ccc(N(C)C)cc1 (racemic)
- metabolised at 6 h, 10 µM [17]: 7%

SMILES: Nc1ccn(CC2CCC(F)(F)CO2)n1 (stereo in doubt; 14a)
- fold change (FC) [1]: 1.4
- fold change (FC) [2]: 1.3

SMILES: Nc1ccn(CC2CCC(F)(F)CO2)n1 (stereo in doubt; 14b)
- fold change (FC) [1]: 1.1
- fold change (FC) [2]: 2.5

SMILES: CC(C)c1ccc(CC(=O)Nc2ccn(CC3CCC(F)(F)CO3)n2)cc1 (stereo in doubt; 15a)
- microsomal CLint at […], 1 µM [18]: 43 µL/min/mg
- microsomal CLint at […], 1 µM [19]: > 500 µL/min/mg
- clearance [20]: > 100 mL/min/kg

SMILES: N#Cc1ccc(Cn2ccc(NC(=O)Cc3ccc(C4(C(F)(F)F)CC4)cc3)n2)nc1 [APINOCALTAMIDE]
- microsomal CLint at […], 1 µM [18]: 24 µL/min/mg
- microsomal CLint at […], 1 µM [19]: 59 µL/min/mg
- Drug uptake(free) [3]: 29 nM
- clearance [20]: 24 mL/min/kg
- half-life [21]: 150 min
- Cmax [22]: 1900 nM
- bioavailability [23]: 75%
- Drug uptake(free) [24]: 244 nM
- fCmax [25]: 190 nM
- fCmax [26]: 90 nM
- fCmax [27]: 140 nM
- fCmax [28]: 140 nM
- fCmax [29]: 160 nM
- microsomal CLint at […], 1 µM [30]: 9 µL/min/mg
- clearance [31]: 13 mL/min/kg
- clearance at […] [32]: 0.9 mL/min/kg
- clearance at […] [33]: 5.5 mL/min/kg
